KCNK9 block: human KCNK9 channel inhibition; HEK293 KCNK9, FluxOR thallium flux fluorescence; hits give low values; 310,000 tested, 1.2% active; Q9NPC2; B-score at 10 µM;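 active = ratio B-score over 3 SD below the library mean, with starting fluorescence within 5 SD of its mean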;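 note: negative B-score means less thallium flux so channel inhibition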
Target sequence (Q9NPC2 whole entry, looked up): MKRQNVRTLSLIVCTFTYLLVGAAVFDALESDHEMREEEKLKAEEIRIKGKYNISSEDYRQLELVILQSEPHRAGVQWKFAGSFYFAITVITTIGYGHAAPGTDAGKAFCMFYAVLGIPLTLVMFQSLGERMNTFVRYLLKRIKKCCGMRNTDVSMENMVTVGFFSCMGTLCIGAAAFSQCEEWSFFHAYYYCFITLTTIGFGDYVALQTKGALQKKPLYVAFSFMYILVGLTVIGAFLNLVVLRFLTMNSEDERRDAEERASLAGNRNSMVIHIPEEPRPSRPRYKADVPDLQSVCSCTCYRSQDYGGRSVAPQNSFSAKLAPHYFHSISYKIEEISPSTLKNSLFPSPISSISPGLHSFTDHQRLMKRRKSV
hERG protect: shields human hERG channel from block by proarrhythmic agents; CHO-hERG, FluxOR thallium flux, dofetilide IC70 present; 310,000 tested, 0.51% active; activation (rescue from dofetilide block), less the hit threshold, % at 10 µM;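 active = activation above the mean of controls blocked by dofetilide plus 5 SD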;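 note: thallium influx through hERG after potassium depolarization seen as dye fluorescence rise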
Kir21 block: Kir2.1 (mouse) channel inhibition | P35561 | HEK293-Kir2.1, FluxOR thallium flux fluorescence; hits give low values | B-score at 10 µM | 310,000 tested, 0.85% active | AID 1672;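 active = fluorescence ratio B-score at or below minus 3 SD of library scores, with starting-brightness B-score within 2 SD, cut at about -4.2 in these data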;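 note: channel flux triggered by added potassium and thallium sulfate stimulus; B-score of peak minus minimum fluorescence over baseline after thallium stimulus; more negative B-score means stronger Kir2.1 block with less thallium influx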
KCNQ1 act: potentiates or activates the human KCNQ1 potassium channel; P51787; CHO-K1 KCNQ1, thallium flux FluxOR fluorescence; hits give high values; B-score at 10 µM; 310,000 tested, 0.35% active; AID 2648;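 active = fluorescence ratio B-score, a plate-corrected score, at least three library SD, with initial intensity B-score within 5 SD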
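Test system: CHO-K1 cells stably expressing KCNQ1 / Medium: assay buffer / Also added: depolarizing K+/Tl+ stimulus, K2SO4 and Tl2SO4 each 12.5 mM in 5x stock / Incubation: 90 min dye loading and 20 min compound exposure, both at room temperature / Signal: thallium influx via FluxOR fluorescence, kinetic imaging / Evaluation: B score of baseline-normalized fluorescence ratio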
KCNQ1 inh: human KCNQ1 channel inhibition | P51787 | CHO-K1 KCNQ1, FluxOR thallium flux fluorescence; hits give high values | B-score at 10 µM | 310,000 tested, 1.3% active;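 active = compounds whose thallium flux B-score, printed positive for inhibition, exceeds three library SD while starting fluorescence stays within three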;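 note: channel opened by potassium depolarization with thallium stimulus after 20 min compound exposure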
KCNK3 block: human KCNK3 channel inhibition, primary screen | 340,000 tested, 0.84% active | B-score at 10 µM | O14649 | CHO-KCNK3 thallium flux, FluxOR fluorescence; hits give low values;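 active = B-score under library mean minus 4 SD, starting fluorescence ratio at most library mean plus 5 SD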;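 note: more negative B-score means stronger inhibition of thallium flux through KCNK3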
KCNK9 block conf: human KCNK9 inhibitor confirmation; shares compounds with KCNK9 block; HEK293 KCNK9 cells, FluxOR thallium flux fluorescence; inhibition, % at 10 µM; 4,900 tested, 43% active;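 active = thallium signal inhibited by more than 5 SD of the compound-free buffer control wells, on both duplicate plates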;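 note: 0% = assay buffer control wells without compound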
Kir2-1 spec: selectivity of KCNK9 modulators against mouse Kir2.1; Kir2.1 cells, FluxOR thallium flux fluorescence; shares compounds with KCNK9 block; 4,900 tested, 4% active; inhibition, % at 10 µM;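 active = thallium signal drop more than 5 SD beyond the mean of the no-compound control wells, seen in both duplicate plates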;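 note: signal is fluorescence rise after thallium addition divided by baseline fluorescence; plate controls were assay buffer only for no effect and full block by chlorpromazine control for full effect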
HEK293 Tl ctr: non-induced cell nonspecific activity of KCNK9 modulators | AID 492997 | shares compounds with KCNK9 block | 4,900 tested, 40% active | non-induced KCNK9-HEK293, FluxOR thallium flux | inhibition, % at 10 µM;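 active = thallium signal drop beyond 5 SD of the untreated control mean, on both duplicate plates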;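 note: plate controls were buffer only IC0 wells for no effect and SID17386958 at its maximal inhibitory level for full effect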
The depositor's hits bear a star; i = inactive; . = not tested or not shown. Shown are actives, neighbours in structure and some others; about 3.7% of the full set was active somewhere.

SMILES	KCNK9 block	hERG protect	Kir21 block	KCNQ1 act	KCNQ1 inh	KCNK3 block	KCNK9 block conf	Kir2-1 spec	HEK293 Tl ctr
COc1ccc(-c2cc(-c3ccccc3)nc(NN)n2)cc1OC	i	-10	-1.7	i	i	i	.	.	.
CCc1ccccc1NC(=O)/C(C#N)=C\c1ccc(Sc2ccccc2)o1	-11*	-3	0.6	i	i	-9.4*	40%*	i	49%*
Cc1cc(C)c(C(=O)OCC(=O)Nc2cccc(S(=O)(=O)N3CCCCC3)c2)c(C)c1	i	-19	-0.14	i	6*	i	i	i	i
Cc1ccc(S(=O)(=O)n2nccc2-c2c(-c3ccc(Cl)cc3)noc2C)cc1	-12*	-7	-0.71	i	i	i	i	i	36%*
Cc1ccc(C(=O)NCCc2ccc(S(N)(=O)=O)cc2)cc1[N+](=O)[O-]	i	-3	0.85	i	i	i	.	.	.
Cn1c(=O)c2c(ncn2CCC(=O)N/N=C/c2ccccc2)n(C)c1=O	i	-5	-0.36	i	i	i	.	.	.
COc1cnc(SCc2ccc(Cl)cc2Cl)nc1Cl	i	-6	1.4	i	i	i	i	i	30%*
C[C@@H](C(=O)O)[C@H]1C[C@]1(C)[C@H](NC(=O)OCc1ccccc1)c1ccccc1	i	-7	0.57	i	i	i	.	.	.
O=C1C2=C(Nc3ccccc3SC2c2ccco2)c2ccccc21 (stereo not given)	-18*	-9	0.04	i	13*	i	65%*	i	30%*
CCCN(CC(=O)Nc1ccccc1C)C(=O)c1ccc(COc2ccccc2)cc1	i	-16	0.44	i	i	i	.	.	.
COC(=O)C1=CN(Cc2ccc(C)cc2)C=C(C(=O)OC)C1c1ccc(F)c(F)c1	-11*	-10	0.1	i	i	i	i	i	39%*
COc1cc(CCC(=O)NCc2ccc(Cl)cc2)cc(OC)c1OC	i	-4	-1.8	i	i	i	.	.	.
COc1ccc(OC)c(C(=O)CN2CCN(S(=O)(=O)c3ccc(Br)cc3)CC2)c1	i	-9	1.3	i	i	i	i	i	i
O=C(NCc1cccs1)C1CC(=O)N(Cc2ccccc2)C1 (stereo not given)	.	.	.	.	.	i	.	.	.
CCOc1ccccc1NC(=O)c1ccc(Cl)c(NC(=O)CC(c2ccccc2)c2ccccc2)c1	-9.9*	-4	-0.04	i	i	i	49%*	i	30%*
Cc1ccccc1Oc1ccc2c(c1)[C@@H]1C[C@H]3[C@@H](C(=O)N1CC2)[C@H](C)ON3C	.	.	.	.	.	i	.	.	.
Cc1ccc(C)c2c1N(Cc1ccccc1)C(=O)C21OCCO1	i	-2	-0.02	i	i	i	.	.	.
Cc1cc(C)cc(CC2CC(=O)N(c3cc(C)ccc3C)C2=O)c1 (stereo not given)	i	-3	-1.9	i	i	i	i	i	i
Cc1cc(C)c2nc(NNC(=O)c3ccc(S(=O)(=O)N4CCCCC4)cc3)sc2c1	i	-12	0.09	i	i	i	i	i	i
CCOn1c(=O)c(-c2cccc3ccccc23)[n+]([O-])c2ccccc21	i	-10	-0.68	i	i	i	.	.	.
S=C(NC1CCCCC1)N1CCOCCOCCN(C(=S)NC2CCCCC2)CCOCCOCC1	-12*	-2	2.2	i	i	i	50%*	i	33%*
Cc1cccn2c(=O)c(/C=C(\C#N)C(=O)NCc3ccco3)c(N3CCCCCC3)nc12	i	-5	0.53	i	i	i	i	i	i
COC(=O)C1CCN(S(=O)(=O)c2cc3c4c(c2)CCN4C(=O)CC3)CC1	i	-4	0.04	i	i	i	.	.	.
Cc1ccc(-n2nc3c(=O)n(CCCC(=O)NCc4ccco4)nc(C)c3c2C)cc1	i	-7	0.64	i	i	i	.	.	.
CCOc1ccccc1N1CC(O)=C(c2nc3ccccc3s2)C1=N	i	-10	1.1	i	i	i	.	.	.
SMILES	KCNK9 block	hERG protect	Kir21 block	KCNQ1 act	KCNQ1 inh	KCNK3 block	KCNK9 block conf	Kir2-1 spec	HEK293 Tl ctr
O=c1[nH]c(NNC(=S)NCc2ccccc2)nc2c1C1(CCCCC1)Cc1ccccc1-2	i	-6	0.14	i	i	i	36%*	i	i
O=C(CC(Nc1ccc(F)cc1)c1ccccc1)c1ccccc1 (stereo not given)	-11*	-9	-0.99	i	i	i	i	i	i
CCOc1ccc(C2CC(=O)N(Nc3ccc([N+](=O)[O-])cc3[N+](=O)[O-])C2=O)cc1 (stereo not given)	i	1	1.2	i	i	i	.	.	.
O=S(=O)(c1ccccc1)N1N=C(c2cccs2)CC1c1ccc(Br)cc1 (stereo not given)	-13*	-11	0.11	i	i	i	37%*	i	44%*
CCCCNC(=O)C1(NC(=O)Nc2ccc(C)cc2)CCCCC1	i	-4	-0.76	i	i	i	.	.	.
CC1CCN(C(=S)c2cn(Cc3ccc(F)cc3)c3ccccc23)CC1	-11*	-5	0.07	i	i	i	44%*	i	38%*
CCc1nnc(NS(=O)(=O)c2ccc(NCc3cc(Cl)ccc3O)cc2)s1	i	-12	0.77	i	i	i	i	i	i
COc1cccc(OC)c1OCCCOc1c(OC)cccc1OC	i	-2	-0.14	i	i	i	.	.	.
O=C(Nc1nc(-c2ccccc2)nc2ccccc12)c1ccc(F)cc1	-8.4*	-12	1.3	i	i	i	30%*	i	i
COc1ccccc1N(CC(=O)N/N=C(\C)c1ccc(F)cc1)S(=O)(=O)c1ccccc1	.	.	.	.	.	i	.	.	.
Cn1ccnc1SCC(=O)Nc1cccc(C(F)(F)F)c1	i	-3	-0.51	i	i	i	.	.	.
O=C(Cc1cccc(NC(=O)C2CCN(C(=O)CCc3ccccc3)CC2)c1)Nc1cccc(C(=O)N2CCCC2)c1	.	.	.	.	.	i	.	.	.
C/C(=C/C=N/Nc1nc(N2CCCCC2)nc(N2CCCCC2)n1)c1ccccc1	-8.7*	-13	1.1	i	i	i	44%*	i	i
S=c1[nH]cc(Cc2ccccc2)s1	i	4	0.04	i	i	i	.	.	.

Screening data (PubChem)
